HDAC3 inh = HDAC3 deacetylase inhibitors, primary screen, biochemical, fluorescence, cell-free homogeneous | Histone deacetylase 3 (Homo sapiens), O15379 | recombinant HDAC3, fluorogenic peptide/trypsin coupled | inhibition, % at 8.3 µM | actives 0.15% (n = 320,000) | AID 2718, 2010; in the data active = inhibition above about 26%, passing the limit was not always enough; inconclusive = no clear call, values can overlap the other calls
Runt-CBFb FRET = inhibitors of RUNX1 Runt–CBFb binding, primary screen, biochemical, FRET, Cerulean-Runt, Venus-CBFb, uHTS; Runt-related transcription factor 1 (Homo sapiens) + Core-binding factor subunit beta …; Cerulean-Runt/Venus-CBFb FRET ratio 530/480, 1 h; inhibition, % at 20 µM; actives 0.46% (n = 220,000);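 active = inhibition over about 50% at 20 µM in the single-dose screen, limit read from the data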;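 also: 0% = DMSO wells and 100% = excess unlabeled CBFb competitor control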
Target sequence (Q01196 whole entry, looked up): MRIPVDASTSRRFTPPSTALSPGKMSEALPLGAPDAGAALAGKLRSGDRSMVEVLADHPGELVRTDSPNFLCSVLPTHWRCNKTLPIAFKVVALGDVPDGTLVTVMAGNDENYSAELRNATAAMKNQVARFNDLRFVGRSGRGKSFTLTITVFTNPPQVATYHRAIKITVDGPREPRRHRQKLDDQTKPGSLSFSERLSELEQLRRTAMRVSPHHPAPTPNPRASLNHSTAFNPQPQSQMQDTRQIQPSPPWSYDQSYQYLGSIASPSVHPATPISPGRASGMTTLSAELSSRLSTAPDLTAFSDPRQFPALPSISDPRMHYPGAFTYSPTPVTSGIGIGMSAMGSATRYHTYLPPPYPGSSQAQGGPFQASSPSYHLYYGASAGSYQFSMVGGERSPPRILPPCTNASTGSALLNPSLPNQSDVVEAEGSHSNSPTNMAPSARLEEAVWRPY
Target sequence (Q13951 whole entry, looked up): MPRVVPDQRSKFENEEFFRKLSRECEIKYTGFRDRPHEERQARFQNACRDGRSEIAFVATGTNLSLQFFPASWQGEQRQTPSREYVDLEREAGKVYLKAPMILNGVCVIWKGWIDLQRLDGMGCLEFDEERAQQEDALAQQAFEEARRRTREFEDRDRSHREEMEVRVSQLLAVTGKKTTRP
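Buffer or medium: Tris pH 7.5 buffer with BSA. Assay system: Cerulean-labeled Runt domain protein. Amount: each fluorescent fusion protein 100 nM. Read-out basis: loss of energy transfer signal. Incubation: 1 h compound exposure, room temperature. Probe or stimulus: Venus-CBFb binding partner, 100 nM. Detection: FRET, excitation 422 nm, emission at 530 and 480 nm.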
CaV13 ICDI inh = Disruptors of the CACNA1D IQ motif to Ca2+-dependent inactivation inhibitor domain association, primary screening, Förster resonance energy transfer in intact living … | actives 0.098% (n = 340,000) | AID 743397 | HEK cells, CFP/YFP FRET ICDI-IQ, plate reader, 10 min; percent FRET-ratio fall versus neutral wells | inhibition, % at 12.3 µM;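 active = mean replicate inhibition of at least 30% and at least 1% of replicates passing that level; inconclusive = only one of the two criteria is met; inactive = neither criterion is met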;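 also: 0% = median of the neutral control wells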
RanGTP-Impb inh = inhibitors of RanGTP-importin-beta interaction, primary screen, biochemical, FRET, CFP-Ran, YFP-importin-beta, homogeneous. inhibition, % (test concentration not listed). cell-free CFP-Ran/YFP-importin-beta FRET ratio. Ran GTPase (GTP-bound) - importin-beta complex. actives 1.1% (n = 300,000);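 active = more than half of the replicate wells show a fall in the fluorescence ratio signal beyond about 16%, limit read from the data, passing the limit was not always enough; inconclusive = exactly half of the replicate wells pass the set limit; inactive = fewer than half of replicates pass the limit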;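 also: 0% = DMSO wells and 100% = Ran loaded with GDP instead of GTP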
Runt-SMMHC FRET = inhibitors of RUNX1 Runt–CBFb-SMMHC binding, primary screen, biochemical, FRET, Cerulean-Runt, Venus-CBFb-SMMHC, uHTS; Runt-related transcription factor 1 (Homo sapiens) + Core-binding factor subunit beta …; Cerulean-Runt/Venus-CBFb-SMMHC FRET ratio 530/480, 1 h; inhibition, % at 20 µM; actives 0.74% (n = 220,000); AID 1434, 2008;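 active = mean inhibition across duplicate retests at 20 µM reaching about 50%, limit read from the data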;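 also: 0% = DMSO wells and 100% = wells with excess untagged CBFb-SMMHC; inhibitors lower the FRET ratio by blocking Runt binding to CBFb-SMMHC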
LANA-H2B inh = blockers of LANA interaction with H2A/H2B – biochemical, FP readout, HTS, primary screen. Protein LANA1 (Human herpesvirus 8 type P (isolate GK18)), Q9QR71. cell-free LANA-H2A/H2B peptide, fluorescence polarization. inhibition, % (concentration not given with the values). actives 0.6% (n = 320,000); in the data active = inhibition mostly above about 10%, no sharp cut-off; inactive = mostly below about 6.7%
Numbers without * were called inactive; u = inconclusive; x = no result given; + = active, no number; ! = repeats disagree. Sampled rows, rich in hits. Any-hit rate of the full collection: about 1.9%.

SMILES | HDAC3 inh | Runt-CBFb FRET | CaV13 ICDI inh | RanGTP-Impb inh | Runt-SMMHC FRET | LANA-H2B inh
Nc1nc(N)c2nc(-c3ccccc3)c(N)nc2n1 | x | 26.4 | -4.7 | -1.5 | 55.9* | x
O=c1[nH]c(N/N=C/c2ccccc2)nc2ccccc12 | -24.8 | 37.6 | -6.4 | u | 50.5* | 0.5
N=c1oc2cc(O)ccc2cc1C(=O)Nc1ccc(Cl)cc1 | -42.0 | x | 112.5* | 170.4* | x | -3.6
COc1ccc(CCNC(=O)c2cccc(NC3=NC4CS(=O)(=O)CC4S3)c2)c(OC)c1 (stereo not given) | 1.8 | x | -4.6 | 2.7 | x | -1.3
O=C(COC(=O)c1nc(Cl)ccc1Cl)NCc1ccccc1 | -6.3 | -0.1 | -6.5 | 0.7 | -2.0 | 14.4*
N=c1c(C(=O)NC2CCCCC2)cc2c(=O)n3ccccc3nc2n1CCc1ccccc1 | -118.7 | x | 12.1 | 160.7* | x | -8.4
O=C(N/N=C/c1ccc(F)cc1)c1ccc(OCc2ccccc2)cc1 | 6.6 | 5.2 | -1.9 | -2.5 | -4.4 | 1.1
Cc1cc(NC(=O)C(C)SCC(=O)Nc2nc3c(F)cc(F)cc3s2)no1 (stereo not given) | -1.0 | x | -5.5 | x | x | 3.9
Cc1nc(SCC(=O)N2CCNC2=O)c2ccccc2n1 | 2.7 | x | -5.2 | x | x | 21.0*
Cc1ccc(N=Cc2cc(Cc3ccccc3Cl)cc([N+](=O)[O-])c2O)c(O)c1 | 1.8 | -17.8 | x | -7.3 | -44.3 | 2.1
CC(CC(F)(F)F)N1CCC(n2nccc2NC(=O)CCCc2ccccc2)CC1 (stereo not given) | 5.1 | x | -4.8 | 56.6* | x | -0.3
O=C(COC(=O)CCSc1ccccc1)Nc1ccccc1Br | 5.1 | x | -4.7 | x | x | 0.4
COc1ccccc1CNS(=O)(=O)c1cc(-c2cc(C)no2)ccc1C(C)C | u | x | -3.0 | 2.7 | x | 3.0
O=C(Nc1cccc(Cl)c1)c1cc2c(=O)n3ccccc3nc2s1 | -2.3 | x | -5.2 | 90.5* | x | -1.9
O=C(/C=C/c1ccccc1)NCCN1CCOCC1 | 3.4 | 0.8 | -2.6 | -1.1 | 3.0 | -3.2
CC(Sc1ncccn1)C(=O)NC1(C#N)CCCCC1 (stereo not given) | -2.3 | x | -19.0 | x | x | 18.0*
O=C(CSc1ncn[nH]1)N1N=C2/C(=C/c3ccco3)CCCC2C1c1ccco1 (stereo not given) | 11.5 | 30.8 | -3.2 | -2.6 | 8.0 | -9.4
CSc1sc(-c2n[nH]c(=S)n2C)c2c1C=CCC2 | 34.4* | 13.0 | -5.3 | -2.5 | -5.4 | 0.8
C[c-]1[c-](C)[c-](C)[c-](C)[c-]1C.[Fe].c1cc2nccc(N3CCCC3)[c-]2c1 (stereo not given) | 29.4*! | -0.3 | -9.2 | -0.7 | 2.3 | -1.5
O=C(Cc1cccs1)Nc1cccc(C(=O)Nc2ccc(C(=O)O)cc2)c1 | -8.6 | 0.0 | -3.9 | 0.2 | -0.1 | 50.6*
Cc1cccn2c(=O)c3cc(C(=O)NCC4CCCO4)c(=N)n(CC4CCCO4)c3nc12 (stereo not given) | -391.0 | x | 58.3* | 187.7* | x | 0.9
O=C(Cc1ccc2ccccc2c1)Nc1ccccc1Br | 0.0 | x | 16.8 | -5.5 | x | 39.0*
CCOC(=O)c1ccc(NC(=O)CSc2nnnn2CCCO)cc1 | 13.0 | 0.4 | -6.1 | 3.8 | -5.1 | 2.7
COc1cc(NC(=O)c2noc(C)c2[N+](=O)[O-])c(OC)cc1Cl | 2.5 | x | -15.2 | 4.3 | x | -2.0
CCOC(=O)c1c(NC(C)=O)sc2c1CCN(Cc1ccccc1)C2 | -6.5 | x | -4.2 | 86.7* | x | -5.6
SMILES | HDAC3 inh | Runt-CBFb FRET | CaV13 ICDI inh | RanGTP-Impb inh | Runt-SMMHC FRET | LANA-H2B inh
CCCCn1nc(-c2ccccc2)c2nc3ccccc3nc21 | -5.2 | -136.2 | x | -9.8 | 10.8 | 25.1*
Cc1ccc(C)c(S(=O)(=O)Nc2ccc(C(=O)NCC(c3ccco3)N(C)C)cc2)c1 (stereo not given) | -4.9 | x | -5.5 | -0.1 | x | 4.1
Cc1ccc(S(=O)(=O)Nc2c(C)nn(C)c2C)cc1C | -0.4 | x | -4.4 | x | x | 0.4
CCOC(=O)c1ccc(-c2ccc(/C=N/NC(=O)CN(c3ccccc3Br)S(C)(=O)=O)o2)cc1 | -2.0 | -8.2 | -2.9 | 1.3 | -4.3 | 5.7
CCOC(=O)N1CC(=O)Nc2ccc(Br)cc2C1c1ccccc1 (stereo not given) | -2.3 | -1.9 | -4.1 | 0.7 | -0.5 | 105.6*
COc1c(N2CCN(C(=S)NCc3ccccc3)C(C)C2)c(F)cc2c(=O)c(C(=O)O)cn(C3CC3)c12 (stereo not given) | 1.4 | 1.8 | x | 3.1 | -17.6 | 4.9
O=C(CC1SC(N2CCCCC2)=NC1=O)Nc1ccc(C(=O)O)cc1 (stereo not given) | -8.2 | x | -2.9 | x | x | 2.0
N#C/C(=C/c1ccc(N2CCCCCC2)o1)c1ccc(Cl)cc1 | 2.8 | 28.4 | x | 33.3* | 26.0 | -2.8
CCn1c2ccccc2c2cc(NC(=O)c3coc(=O)c(Br)c3)ccc21 | -4.5 | -40.7 | 3.2 | -5.2 | -103.8 | 19.7*
COc1ccc2c(c1)c(=O)oc1cc(O)ccc12 | -4.8 | -5.4 | x | 2.9 | 30.9 | -0.1
Cc1[nH][nH]c(=O)c1C(c1ccc(N(C)C)c(Br)c1)c1c(C)[nH][nH]c1=O | -1.7 | 3.7 | -6.8 | 2.2 | -3.4 | 59.7*
O=C(NCc1ccco1)c1cnn2c(C(F)F)cc(-c3ccccc3)nc12 | -8.2 | 5.6 | -4.6 | 31.9* | 20.6 | 6.8
O=C(Cn1nnc(-c2ccccc2F)n1)OCC(=O)c1ccccc1 | 19.5 | 1.6 | -4.6 | -2.5 | -1.3 | 3.9
COc1ccc(/C=C(/C(=O)Nc2ccccc2C(=O)N2CCCC2)c2ccccc2)cc1 | 14.8 | -0.8 | -5.5 | 0.9 | -8.4 | 4.5
CC(SC1=Nc2ccccc2C2CC=NN12)C(=O)NC1(C#N)CCCCC1 (stereo not given) | -0.3 | x | -2.5 | 4.2 | x | -4.1
Cc1ccc(CC(=O)Nc2nc3ccccc3s2)cc1 | 3.8 | x | -3.7 | -3.7 | -2.7 | 23.9*
CC(=O)Nc1cccc(-c2ccnc3c2CC(C(=O)NCc2cccc(Cl)c2)O3)c1 (stereo not given) | x | x | 45.2* | x | x | x
Cc1cc(C)cc(NC(=O)C(=S)NCc2ccccc2)c1 | 3.5 | -1.4 | 10.5 | 5.4 | -3.7 | 42.8*
COC(=O)Cc1ccc(NC(=O)c2ccccc2Cl)cc1 | 0.4 | -2.1 | -1.5 | 6.4 | -0.2 | 0.2
